{"source": "ChEMBL document CHEMBL4028846", "about": "“Insights on the Interaction between Transthyretin and Aβ in Solution. A Saturation Transfer Difference (STD) NMR Analysis of the Role of Iododiflunisal” (J Med Chem, 2017)", "key": {"Transthyretin [1]": {"target": "T1, Transthyretin (Homo sapiens, UniProt P02766)", "test": "Binding affinity to recombinant human transthyretin expressed in Escherichia coli BL21 at 1:50 protein to ligand molar ratio by STD-NMR spectroscopic method", "outline": "(§1)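 Human recombinant WT TTR expressed in E. coli, purified by ion exchange then preparative gel electrophoresis. Protein 20−50 μM in PBS pH 6.0, […] 1:20 to 1:50, 298−313 K, optimized per case. On-resonance at aliphatic region (δ −0.2 to 0.16 ppm), off-resonance δ 100 ppm. Saturation by 20 ms PC9 pulse train, 2 s total, 600 MHz.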"}, "Transthyretin [2]": {"target": "T1, Transthyretin", "test": "Binding affinity to recombinant human transthyretin expressed in Escherichia coli BL21 by STD-NMR spectroscopic method", "outline": "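Human recombinant WT TTR expressed in E. coli, purified by ion exchange then preparative gel electrophoresis. On-resonance at aliphatic region (δ −0.2 to 0.16 ppm), off-resonance δ 100 ppm. Saturation by 20 ms PC9 pulse train, 2 s total, 600 MHz.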"}, "Transthyretin [3]": {"target": "T1, Transthyretin", "test": "Binding affinity to recombinant human transthyretin expressed in Escherichia coli BL21 at 1:45 protein to ligand molar ratio in presence of EGCG by STD-NMR spectroscopic method"}, "Transthyretin [4]": {"target": "T1, Transthyretin", "test": "Binding affinity to recombinant human transthyretin expressed in Escherichia coli BL21 at 1:45 protein to ligand molar ratio by STD-NMR spectroscopic method", "outline": "as §1"}, "Transthyretin [5]": {"target": "T1, Transthyretin", "test": "Binding affinity to recombinant human transthyretin expressed in Escherichia coli BL21 at 1:45 protein to ligand molar ratio in presence of IDIF by STD-NMR spectroscopic method"}, "Transthyretin [6]": {"target": "T1, Transthyretin", "test": "Binding affinity to recombinant human transthyretin expressed in Escherichia coli BL21 at 1:20 to 1:50 […] molar ratio by STD-NMR spectroscopic method", "outline": "as §1"}, "Transthyretin [7]": {"target": "T1, Transthyretin", "test": "Binding affinity to recombinant human transthyretin expressed in Escherichia coli BL21 at 1:4 protein to ligand molar ratio in presence of EGCG by STD-NMR spectroscopic method"}}, "note": "The source made the active and inactive calls. The rule behind the calls is not given here."}
{"compound": "O=C(O[C@@H]1Cc2c(O)cc(O)cc2O[C@@H]1c1cc(O)c(O)c(O)c1)c1cc(O)c(O)c(O)c1", "note": "[EPIGALOCATECHIN GALLATE]", "values": [{"measurement": "Activity", "setting": "Transthyretin [1]", "value": "Active"}, {"measurement": "Kd", "setting": "Transthyretin [2]", "value": 400, "unit": "nM"}]}
{"compound": "CC(C)C[C@H](NC(=O)[C@H](CCCCN)NC(=O)[C@H](CCC(N)=O)NC(=O)[C@H](Cc1cnc[nH]1)NC(=O)[C@H](Cc1cnc[nH]1)NC(=O)[C@@H](N)C(C)C)C(=O)N[C@H](C(=O)N[C@@H](Cc1ccccc1)C(=O)N[C@@H](Cc1ccccc1)C(=O)N[C@@H](C)C(=O)N[C@@H](CCC(=O)O)C(=O)N[C@@H](CC(=O)O)C(=O)N[C@H](C(=O)NCC(=O)N[C@@H](CO)C(=O)N[C@@H](CC(N)=O)C(=O)N[C@@H](CCCCN)C(=O)O)C(C)C)C(C)C", "values": [{"measurement": "Activity", "setting": "Transthyretin [3]", "value": "inactive"}, {"measurement": "Activity", "setting": "Transthyretin [4]", "value": "Active"}, {"measurement": "Activity", "setting": "Transthyretin [5]", "value": "Active"}]}
{"compound": "C[C@H](NC(=O)[C@@H](N)CC(=O)O)C(=O)N[C@@H](CCC(=O)O)C(=O)N[C@@H](Cc1ccccc1)C(=O)N[C@@H](CCCNC(=N)N)C(=O)N[C@@H](Cc1cnc[nH]1)C(=O)N[C@@H](CC(=O)O)C(=O)N[C@@H](CO)C(=O)NCC(=O)N[C@@H](Cc1ccc(O)cc1)C(=O)N[C@@H](CCC(=O)O)C(=O)O", "values": [{"measurement": "Activity", "setting": "Transthyretin [6]", "value": "inactive"}]}
{"compound": "H-YEVHHQKLVFF-OH", "values": [{"measurement": "Activity", "setting": "Transthyretin [6]", "value": "inactive"}]}
{"compound": "CN(C)C[C@H](O)[C@@H](O)[C@H](O)[C@H](O)CO.O=C(O)c1cc(-c2ccc(F)cc2F)cc(I)c1O", "values": [{"measurement": "Activity", "setting": "Transthyretin [7]", "value": "Active"}, {"measurement": "Activity", "setting": "Transthyretin [6]", "value": "Active"}]}
{"compound": "CN(C)C[C@H](O)[C@@H](O)[C@H](O)[C@H](O)CO.O=C(O)c1cc(-c2ccc(F)cc2F)ccc1O", "values": [{"measurement": "Activity", "setting": "Transthyretin [6]", "value": "Active"}]}
